Source: PubChem BioAssay
TbHK1 inh = Trypanosoma brucei hexokinase 1 inhibitors, primary screen, biochemical, G6PDH-coupled NADH absorbance, MLSCN library; recombinant TbHK1, G6PDH-coupled NADH A340; actives 0.11% (n = 220,000); AID 1430, 2008; hexokinase 1 [Trypanosoma brucei]; inhibition, % at 10 µM;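 active = inhibition of 50% or more in the single-dose primary screen; inactive = inhibition below 50%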
PfGluPho inh = PfG6PD enzyme inhibitors, primary screen, biochemical, fluorescence intensity, uHTS; actives 0.78% (n = 350,000); glucose-6-phosphate dehydrogenase-6-phosphogluconolactonase (Plasmodium falciparum 3D7); inhibition, % at 20 µM; PfGluPho enzyme, NADPH resazurin-diaphorase fluorescence; AID 504690, 2011;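 active = inhibition reaching at least a set limit at 20 µM in the primary screen, cut at about 59% in these data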;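 also: 0% = DMSO wells with substrate and 100% = DMSO wells lacking glucose-6-phosphate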
G6PDH counter = L. mesenteroides G6PDH inhibitors, counter-screen for G6PDH-coupled screening assays, biochemical, Leuconostoc mesenteroides enzyme; glucose-6-phosphate dehydrogenase [Leuconostoc mesenteroides]; Purified L. mesenteroides G6PDH, diaphorase/resazurin coupled fluorescence, 45 min; inhibition, % at 5 µM; actives 0.12% (n = 200,000); AID 1020, 2008; in the data active = inhibition above about 50%
HKDC1 inhibitor = HKDC1 hexokinase inhibitors, primary screen, biochemical, fluorescence, uHTS | Q2TB90 | recombinant HKDC1, G6PDH/diaphorase resazurin coupled fluorescence | inhibition, % at 20 µM | actives 0.16% (n = 340,000) | AID 493160, 2011;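 active = inhibition above about 35% when tested at 20 µM, limit read from the data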;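 also: plate controls were DMSO wells with enzyme for no effect and DMSO wells lacking enzyme for full effect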
Target sequence (Q2TB90 whole entry, looked up): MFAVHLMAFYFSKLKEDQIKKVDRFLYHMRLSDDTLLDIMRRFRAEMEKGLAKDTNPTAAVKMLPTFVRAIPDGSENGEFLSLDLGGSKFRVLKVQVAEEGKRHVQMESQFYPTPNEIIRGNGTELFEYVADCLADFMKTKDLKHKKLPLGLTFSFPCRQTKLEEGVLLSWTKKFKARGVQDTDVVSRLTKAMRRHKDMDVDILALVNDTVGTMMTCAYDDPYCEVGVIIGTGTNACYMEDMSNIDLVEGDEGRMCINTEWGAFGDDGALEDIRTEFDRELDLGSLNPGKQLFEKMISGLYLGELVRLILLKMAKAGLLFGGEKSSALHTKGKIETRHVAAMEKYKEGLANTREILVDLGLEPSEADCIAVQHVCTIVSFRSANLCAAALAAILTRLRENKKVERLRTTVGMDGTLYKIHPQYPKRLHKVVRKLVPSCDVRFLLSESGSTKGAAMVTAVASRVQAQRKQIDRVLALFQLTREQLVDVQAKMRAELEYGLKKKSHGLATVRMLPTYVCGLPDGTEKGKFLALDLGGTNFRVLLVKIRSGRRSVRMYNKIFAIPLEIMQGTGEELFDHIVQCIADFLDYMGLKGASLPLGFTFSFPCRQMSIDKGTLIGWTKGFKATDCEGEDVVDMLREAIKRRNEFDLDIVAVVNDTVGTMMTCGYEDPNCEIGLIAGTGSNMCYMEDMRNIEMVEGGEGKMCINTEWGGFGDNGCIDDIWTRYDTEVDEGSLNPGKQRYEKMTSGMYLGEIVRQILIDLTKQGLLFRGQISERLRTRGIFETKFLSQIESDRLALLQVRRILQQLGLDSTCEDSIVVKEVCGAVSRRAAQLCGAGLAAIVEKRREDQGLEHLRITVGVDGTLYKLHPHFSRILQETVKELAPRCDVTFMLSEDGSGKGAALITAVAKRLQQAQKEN
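Test system: recombinant HKDC1 (HK5) hexokinase enzyme, produced in-house / Doses: 20 µM test compound, 1% DMSO / Timing: 90 min, room temperature / Detection: G6PDH/diaphorase-coupled fluorescence, 1 mM NADP, 100 µM resazurin, 525/613 nm / Control set: DMSO wells with and without enzyme mix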
Diaphorase inh = diaphorase inhibitors and chemical oxidizers, primary screen, counter-screen for diaphorase-coupled primary assays, biochemical, uHTS, resorufin fluorescence | diaphorase resazurin-to-resorufin fluorescence, NADH, 16 min; bacterial (C. kluyveri) enzyme, not human | inhibition, % at 20 µM | actives 0.69% (n = 190,000);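 active = primary screen inhibition at 20 µM above a set limit, cut at about 50% in these data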;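 also: plate controls were DMSO with full reaction for no effect and wells lacking NADH for full effect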
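System: Diaphorase enzyme from Clostridium kluyveri | Amount: Enzyme working solution with 0.14 U/mL diaphorase | Benchmarks: No-NADH positive control and DMSO neutral control | Signal: Fluorescence of resorufin formed from resazurin, Ex 544/Em 590 nm | Schedule: 16-min room-temperature incubation before reading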
HKDC1 act conf2 = HKDC1 hexokinase activators, confirmation, biochemical, single concentration; shares compounds with HKDC1 inhibitor; inhibition, % at 20 µM; actives 14% (n = 740); recombinant HKDC1, G6PDH/diaphorase resazurin fluorescence; active compounds read low; AID 504708, 2011;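 active = inhibition at or below a set negative limit, negative inhibition meaning the enzyme was activated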
The depositor's hits bear a star; . = no result shown. Sampled rows, rich in hits. Any-hit rate of the full collection: about 1.2%.

SMILES	TbHK1 inh	PfGluPho inh	G6PDH counter	HKDC1 inhibitor	Diaphorase inh	HKDC1 act conf2
O=C(CN1C(=O)NC2(CCCC2)C1=O)NNC(=O)c1ccccc1	.	-5.6	.	-4.9	.	.
O=C(O)c1cccc2cccc(-c3c4ccc(=O)c(O)c-4oc4c(O)c(O)ccc34)c12	.	50.7	.	69.5*	.	35.9
CCC(C)(C)c1ccc(OCC(=O)Nc2ccncc2)cc1	.	-9.9	.	0.2	.	.
CCOC(=O)C1=C(Cc2ccc(OC)cc2)C(=O)c2ccccc2C1=O	28.5	95.5*	57.0*	71.4*	31.3	55.8
CCOC(=O)C1=C(C)OC(N)=C(C#N)C1c1ccsc1 (stereo not drawn)	-4.4	-34.8	-1.7	10.5	6.5	.
CCOC(=O)c1ccc(NC2=CC(=O)C(=O)c3ccccc32)cc1	-6.5	46.4	45.3	33.2	31.6	27.6
Cc1nc([N+](=O)[O-])c(Br)n1CC(=O)c1ccc2ccccc2c1	-13.4	-0.2	1.4	45.7*	35.5	40.1
CC(C)[C@H](NC(=O)c1ccccc1F)C(=O)NC1CCCCCCC1	.	4.8	.	-1.9	.	.
Cc1ccc(C(=O)NC(=S)Nc2ccc(-c3ccc(CO)o3)cc2)cc1	-6.9	6.7	-3.8	-11.4	23.0	.
Cc1ccc(C(=O)/C=C/c2cc(Br)cc(Br)c2O)o1	.	-7.6	.	35.7*	.	8.7
O=C(CSc1nc(-c2ccc(F)cc2)nc2c1Cc1ccccc1O2)Nc1ccc(C(=O)O)cc1	26.0	-24.5	-3.4	44.0*	60.2*	-27.3
CC(C)[C@@H](C(=O)N[C@@H](Cc1ccccc1)C(=O)O)N1C(=O)N2CCc3c([nH]c4ccccc34)[C@@]2(C)C1=O	.	7.2	.	-4.7	.	.
CC1=C(C(N)=O)C(c2ccc(Cl)cc2Cl)n2ncnc2N1 (stereo not drawn)	-5.7	-6.1	4.5	4.8	10.3	.
CCOc1nc(OCC)c2cnn(C)c2n1	-6.0	11.0	.	-3.6	.	.
Cc1nc2ccccn2c1C(=O)/C=C/c1ccc(F)cc1	-12.9	24.3	10.2	4.4	8.5	.
Cc1ccc(NC(=O)c2cc3ccccc3cc2O)cc1	.	18.4	.	4.7	.	.
N#C/C(=C(/O)CCl)c1nc2c(s1)CCc1ccccc1-2	.	41.2	.	43.5*	.	46.1
COC(=O)C1CC(c2ccccc2)N(c2ccccc2)O1 (stereo not drawn)	.	-9.5	.	.	.	.
COc1ccc(-c2cc(N)n(CCC#N)n2)c(OC)c1	4.1	-1.6	3.0	40.2*	8.1	-34.9
O=C1C=C(N2CCCCC2)c2ccccc2C1=O	.	47.5	.	80.6*	.	86.1
CCCC(=O)N1CCN(Cc2ccc3c(c2)OCO3)CC1	-1.7	-24.8	9.4	-56.9	6.3	-3.1
COc1ccc(-c2cc(N)n(S(=O)(=O)Cc3ccccc3)n2)c(OC)c1	-2.8	34.8	0.4	-1.9	12.1	.
CCOc1ccccc1Nc1nnc(SCc2nnc(-c3cc(OC)c(OC)c(OC)c3)o2)s1	-12.1	42.1	-19.6	48.2*	41.8	44.7
CCOC(=O)c1c(C)[nH]c(C2=NNC(=Nc3ccccc3)SC2)c1C	-25.8	15.3	-13.9	-305.8	5.7	-141.4*
O=C(O)CCc1nn2c3ccccc3n(Cc3ccccc3F)c2nc1=O	-0.8	-5.4	-0.8	-4.6	1.9	.
SMILES	TbHK1 inh	PfGluPho inh	G6PDH counter	HKDC1 inhibitor	Diaphorase inh	HKDC1 act conf2
C[C@@H]1ON(C)[C@H]2C[C@H]3c4[nH]c5ccc(-c6ccc7c(c6)OCO7)cc5c4CCN3C[C@@H]12	.	19.8	.	.	.	.
Cc1cc(SCC(=O)N/N=C/c2ccc(O)c(O)c2O)c(C)cc1Br	7.0	-4.9	-6.2	44.5*	0.0	7.8
O=C(O)C(Cc1ccc(OS(=O)(=O)Cc2ccccc2)cc1)NS(=O)(=O)Cc1ccccc1 (stereo not drawn)	.	-33.9	.	-3.4	.	.
COc1ccc2[nH]c3c(c2c1)CCN1C(=O)C(CC(=O)NCCCN(C)C)C[C@H](C(=O)N2CCCCC2)[C@@]31C (stereo partly drawn)	.	2.0	.	-1.8	.	.
CCc1ccc(N2C(=O)Nc3ccccc3C2(O)C(=O)N2CCN(c3ccccn3)CC2)cc1 (stereo not drawn)	-4.3	-6.8	-0.8	-3.3	13.4	.
Cc1ccc(C(=O)N[C@H](C(=O)Nc2sccc2C(N)=O)C(C)C)cc1	.	5.0	.	-3.4	.	.
Cc1cc2cc(CCNC(=O)c3ccc(S(=O)(=O)N4CCCC4)cc3)c(=O)[nH]c2cc1C	.	-9.7	.	41.4*	.	53.2
FC(F)(F)c1ccccc1NC(=S)NN=C1CCCCCC1	6.5	-8.1	4.8	-38.1	16.1	-29.5
COc1cccc(CC(Cc2nc3ccccc3[nH]2)c2nc3ccccc3[nH]2)c1 (stereo not drawn)	2.1	8.9	11.6	49.7*	11.0	-27.7
O=C(NCCC1=CCCCC1)c1ccc([N+](=O)[O-])cc1	-7.7	-8.2	11.3	2.6	-6.8	.
COc1ccc2c(c1)C(O)C(CO)C(C(=O)O)C2 (stereo not drawn)	.	-0.8	.	-5.7	.	.
COc1ccc(C2=NS(=O)(=O)N(C)C(C(=O)Nc3ccc4c(c3)OCO4)=C2)cc1OC	.	25.7	.	4.6	.	.
Cc1nnc(SC(=O)N2c3ccccc3Sc3ccccc32)s1	0.5	-2.4	-22.9	33.0	36.6	-10.7
Cc1ccc(-c2nnn(CC(=O)N3CCCCC3)n2)o1	3.6	-1.7	0.7	-3.5	0.5	.
O=C(O)c1cccc(-c2ccc(/C=c3/sc4nc5ccccc5n4c3=O)o2)c1	15.4	26.9	.	47.9*	.	-7.7
CCOC(=O)c1c(C)[nH]c(C2=NNC(=Nc3ccccc3OC)SC2)c1C	-20.5	5.5	-3.8	-164.6	13.2	-86.4*
Cc1ccc(C(=O)ONc2ccc(N=NC(=O)c3ccccc3O)cc2)cc1	-38.4	-29.8	4.3	65.0*	54.2*	-2.1
CCOC(=O)Cc1csc(NS(=O)(=O)c2cccc([N+](=O)[O-])c2)n1	.	-4.7	.	-4.3	.	.
O=C(CCNC(=O)c1ccc([N+](=O)[O-])cc1)NCCC1=CCCCC1	.	5.2	.	35.0*	.	-26.0
CC1Oc2ccccc2N(CC(=O)Nc2ccc(F)cc2)C1=O (stereo not drawn)	.	-7.2	.	-3.7	.	.
Cc1cc(C)c(S(=O)(=O)/N=C2\C=C(Nc3ccc(C(=O)O)cc3)C(=O)c3ccccc32)c(C)c1	.	56.7	.	40.7*	.	39.5
O=C(O)c1ccc(NC2=C/C(=N/S(=O)(=O)c3ccccc3)c3ccccc3C2=O)cc1	-12.8	106.9*	41.4	71.9*	-43.2	76.0
COCC(=O)N1CCC(Oc2ccc(C(=O)N[C@H](C(=O)OC)C(C)C)cc2)CC1	.	11.4	.	1.2	.	.
Cc1cc(C)c2c(=O)[nH]cnc2n1	-2.8	25.0	4.7	64.4*	2.9	-14.3
CC1=C(C(=O)N2CCOCC2)CC(CC(=O)NCCCCc2ccccc2)C(=O)N1Cc1ccc(C(C)(C)C)cc1 (stereo not drawn)	.	12.8	.	.	.	.
